# Assay outcomes deposited in PubChem by several laboratories.
# This is a sample that favours compounds with a hit; in the whole collection about 2.9% have one here.
# HSP90 inh: HSP90 refolding inhibition in rabbit reticulocyte lysate; 290,000 tested, 0.91% active; luciferase refolding luminescence, 3 h; inhibition, % at 5.6 µM; AID 1789;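 active = inhibition above the screen-wide mean plus 3 SD, computed separately per campaign, cut at about 16% in these data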;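 note: inhibitors lower the luminescence because luciferase stays unfolded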
# SENP8 block-1: inhibitors of human SENP8 protease; Q96LD8; purified SENP8, Z-RLRGG-aminoluciferin cleavage, luminescence; inhibition, % at 10 µM; 330,000 tested, 1.2% active; AID 2540; in the data active = inhibition above about 50%
# Target sequence (Q96LD8 whole entry, looked up): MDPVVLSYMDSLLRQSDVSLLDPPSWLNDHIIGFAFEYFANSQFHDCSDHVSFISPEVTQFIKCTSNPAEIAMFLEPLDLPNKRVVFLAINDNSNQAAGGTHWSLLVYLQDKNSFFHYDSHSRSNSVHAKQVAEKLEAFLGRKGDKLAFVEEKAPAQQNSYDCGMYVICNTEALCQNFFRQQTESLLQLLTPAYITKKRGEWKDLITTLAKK
# SENP1 inh: SENP1 (human) catalytic domain inhibition. inhibition, % at 10 µM. AID 624204. 360,000 tested, 0.21% active. recombinant SENP1 catalytic domain, CyPet-SUMO1-YPet FRET cleavage;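 active = inhibition at least 30% at 10 µM, raw YFP signal under a set limit, fluorescence ratio 0.5 to 1.5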
#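 Material: hSENP1 catalytic domain, recombinant; medium: Tris pH 8 with BME, BSA, NP40 and catalase; compound: single concentration of 10 µM compound, 0.5% DMSO final; technique: FRET read of cyan and yellow fluorescence; timing: 50 min enzyme reaction, room temperature, light-protected; reagent: SFCypet-SUMO1-SFYpet substrate at 25 nM; control set: no-enzyme low, enzyme-DMSO high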
# SENP7 inh: SENP7 protease inhibition | Q9BQF6 | recombinant SENP7, Z-RLRGG-aminoluciferin luminescence, 40 min | inhibition, % at 5 µM | 330,000 tested, 1.5% active | AID 434973;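 active = inhibition above about 50% at the single test dose, limit read from the data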
# Target sequence (Q9BQF6 706-1050 limits assumed): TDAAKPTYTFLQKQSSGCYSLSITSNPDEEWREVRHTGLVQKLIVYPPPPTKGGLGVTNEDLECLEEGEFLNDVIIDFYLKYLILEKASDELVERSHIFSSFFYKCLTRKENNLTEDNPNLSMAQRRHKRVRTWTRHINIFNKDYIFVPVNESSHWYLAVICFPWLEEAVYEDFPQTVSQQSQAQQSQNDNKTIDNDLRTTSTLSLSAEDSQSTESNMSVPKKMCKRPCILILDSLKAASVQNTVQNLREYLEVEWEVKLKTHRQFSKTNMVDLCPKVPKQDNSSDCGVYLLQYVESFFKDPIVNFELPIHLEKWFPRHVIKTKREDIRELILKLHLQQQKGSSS
# SENP6 block: SENP6 protease inhibition; inhibition, % at 10 µM; 330,000 tested, 1.8% active; Recombinant SENP6 catalytic domain, aminoluciferin luminescence;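 active = inhibition above about 50% at the single tested dose, limit read from the data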
# SENP8 block-2: blocks human SENP8 cleavage of Nedd8 substrate | AID 602440 | inhibition, % at 20 µM | 360,000 tested, 0.64% active | recombinant SENP8, Nedd8 substrate fluorescence | Q96LD8; in the data active = inhibition mostly above about 40%, no sharp cut-off; inactive = mostly below about 27%
# SENP8 conf: human SENP8 inhibition, confirmed. 6,200 tested, 40% active. shares compounds with SENP7 inh. inhibition, % at 12.5 µM. Recombinant SENP8, Z-RLRGG-aminoluciferin luminescence, 60 min;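 active = mean inhibition across replicates above about 50%, limit read from the data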
# SENP6 confirm: confirmation of human SENP6 protease inhibitors; 6,200 tested, 58% active; inhibition, % at 12.5 µM; shares compounds with SENP7 inh; recombinant SENP6, Z-RLRGG-aminoluciferin luminescence
# SENP7 confirm: human SENP7 inhibition, confirmed | AID 488917 | recombinant SENP7, Z-RLRGG-aminoluciferin luminescence, 40 min | 6,200 tested, 69% active | shares compounds with SENP7 inh | inhibition, % at 12.5 µM
# Casp3 SENP sel: selectivity test for SENP inhibitors: human caspase-3 inhibition. shares compounds with SENP7 inh. purified caspase-3, Z-DEVD-aminoluciferin luminescence, 60 min. inhibition, % at 12.5 µM. 6,200 tested, 60% active. AID 488918;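 active = mean inhibition above about 50%, limit read from the data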
# Luc interf: counter-screen for SENP inhibitors: luminescence interference; inhibition, % at 12.5 µM; AID 488919; Pre-incubated SENP8/Z-RLRGG-aminoluciferin, luciferase luminescence interference; shares compounds with SENP7 inh; 6,200 tested, 39% active;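 active = mean inhibition above about 50% when retested at one dose, limit read from the data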
# A number is an active result; n = inactive; x = not tested or not shown.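 Rule for the calls, unless noted: active = mean inhibition above about 50% in the one-dose retest (limit read from the data); inactive = the rest.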
SMILES,HSP90 inh,SENP8 block-1,SENP1 inh,SENP7 inh,SENP6 block,SENP8 block-2,SENP8 conf,SENP6 confirm,SENP7 confirm,Casp3 SENP sel,Luc interf
COc1ccc(N2C(=O)c3ccccc3C2=O)cc1,n,n,n,n,n,n,x,x,x,x,x
Cc1cc(/C=C2/C(=O)NN(c3ccccc3)C2=O)c(C)n1-c1cccc(O)c1,n,66,n,65,80,n,68,73,93,67,n
Cc1c(Cl)cnc(NC(=O)COC(=O)c2ccc([N+](=O)[O-])s2)c1Cl,n,n,n,n,71,n,n,76,n,n,n
O=C(CCCN1C(=O)/C(=C/c2ccccc2Cl)SC1=S)Nc1cccnc1,n,n,n,51,n,n,n,n,n,n,n
CCN1CCN(C2=C(NS(=O)(=O)c3ccc(NC(C)=O)cc3)C(=O)c3ccccc3C2=O)CC1,n,n,n,n,52,63,n,n,n,n,n
Cc1ccc(OCc2nc(-c3ccccc3)no2)c(C)c1,n,n,n,n,55,n,n,n,56,n,n
CCCCN1C(=O)C(=Nc2cccc3cnccc23)c2ccccc21,n,n,n,81,87,n,n,n,n,n,n
COc1cccc(C(=O)/C=C/Nc2ccc(NC(C)=O)cc2)c1,n,79,n,87,93,n,90,89,98,87,89
CNC(=O)COC(=O)/C=C/c1nc2ccccc2s1,n,n,n,n,n,n,x,x,x,x,x
C=CCn1c(=O)c2c(nc(-n3nc(C)cc3C)n2C)n(C)c1=O,n,n,n,n,n,n,x,x,x,x,x
CCCCN(C)CC(O)Cn1cc(/C=C/C(=O)c2ccc(C)cc2)c2ccccc21 (stereo not drawn),n,n,n,n,n,n,x,x,x,x,x
COc1ccc(N/C=C2\CCc3ccccc3C2=O)cc1,42,96,n,n,97,n,n,101,104,99,70
CC(C)Cc1nc2sc3c(c2c(=O)n1N)CC(C(C)C)OC3 (stereo not drawn),n,n,n,n,n,n,x,x,x,x,x
N#Cc1ccc(NC(=O)Cn2cnc(S(=O)(=O)N3CCCC3)c2)cc1,n,n,n,n,n,n,x,x,x,x,x
O=C(Nc1nc2ccccc2[nH]1)c1ccccc1O,n,82,n,92,88,n,n,80,64,92,n
Cc1sc(NC(=O)C2=COCCO2)c(C(N)=O)c1C,x,n,n,n,n,n,x,x,x,x,x
CC1(C(=O)Nc2ccc3c(c2)OCCO3)CCN1Cc1ccc(-c2ccccn2)cc1 (stereo not drawn),x,x,n,x,x,n,x,x,x,x,x
Cc1nc(NC(=O)c2cccnc2Cl)sc1C,x,n,n,n,54,n,n,n,75,80,60
COc1ccc(Nc2nc(C)cc(C)n2)cc1Cl,n,n,n,67,70,n,62,59,86,68,65
CCOc1ccccc1NC(=O)Nc1ccc2c(c1)OCO2,n,72,n,85,86,n,n,81,97,79,79
CCCC(=O)Nc1cnc(NC(=O)c2cccc(F)c2)cc1C,17,53,n,79,82,n,78,75,94,92,75
CC(=O)N1CCc2cc(S(=O)(=O)CCC(=O)NCCc3ccccc3)ccc21,n,n,n,n,n,n,x,x,x,x,x
Cc1ccc(N2CCN(/N=C/C(Cl)=C/c3ccccc3)CC2)cc1,n,n,n,n,n,n,x,x,x,x,x
COc1ccc(CCNC(=O)CC2Nc3ccccc3NC2=O)cc1 (stereo not drawn),n,n,n,n,n,n,x,x,x,x,x
O=c1c2ccccc2cnn1-c1ccc2ccccc2c1,n,67,n,82,88,n,53,77,94,80,n
SMILES,HSP90 inh,SENP8 block-1,SENP1 inh,SENP7 inh,SENP6 block,SENP8 block-2,SENP8 conf,SENP6 confirm,SENP7 confirm,Casp3 SENP sel,Luc interf
CN(C)c1cccc(C(=O)Nc2cccc(S(=O)(=O)NC3=NCCC3)c2)c1,n,n,n,n,n,n,x,x,x,x,x
Cc1cccc(Nc2ccccc2C(=O)OCC(=O)NCc2ccco2)c1C,n,n,n,n,n,n,x,x,x,x,x
COc1ccccc1CN(C)C(=O)CN1CCN(C(=O)c2cccs2)CC1,x,n,n,n,n,n,x,x,x,x,x
CC(=O)N1CCn2c3c(c(=O)c4cc(C)ccc42)CCC31 (stereo not drawn),n,n,n,n,55,n,n,n,n,n,n
Nc1nnnn1/N=C/c1ccc(O)cc1,n,89,n,90,95,n,93,93,101,98,85
CC(C)NC(=O)C1(C)CN(S(C)(=O)=O)CC(=O)N1CCc1ccccc1F (stereo not drawn),x,x,n,x,x,n,x,x,x,x,x
CCc1cccc2c(C(=O)CSc3nnc(C4CC4)o3)c[nH]c12,x,n,n,n,n,n,x,x,x,x,x
CCO/C=C1/C(=O)N(Cc2ccccc2)C(=O)c2ccccc21,n,89.7,n,81.0,94.4,n,81.7,96.6,85.8,97.7,n
Nc1ccc(O)c2c(=O)cc(-c3ccccc3Cl)oc12,n,53,n,n,60,n,n,n,n,n,n
CCn1c(COc2ccccc2C)nc2ccccc21,n,58,n,n,75,n,n,n,78,53,n
O=C(O)c1ccccc1N/N=C\c1ccnc2ccccc12,n,90,n,n,94,n,n,100,103,97,94
CCCCn1nnnc1C(c1cc2ccccc2o1)N1CCN(C(=O)OCC)CC1 (stereo not drawn),x,x,n,x,x,n,x,x,x,x,x
COc1ccc(C(=O)CSc2nnc(Cc3ccccc3)o2)cc1,n,n,n,59.5,n,n,n,n,n,n,n
COCCNC(=O)C1CCCN(S(=O)(=O)c2c(C)noc2/C=C/c2cccs2)C1 (stereo not drawn),n,n,n,n,n,n,x,x,x,x,x
COc1ccc(CC(=O)Nc2ccc(S(=O)(=O)N3CCN(C)CC3)cc2)cc1,x,n,n,n,n,n,x,x,x,x,x
O=C(Nc1ccccc1)C1=C[C@H](C2CCCCC2)C[C@H](OCCCCO)O1,x,n,n,n,n,n,x,x,x,x,x
c1ccc(Nc2nc(-c3cccnc3)cs2)nc1,n,55,n,81,88,n,n,n,88,79,n
Nn1c(-c2cccs2)nc2sc3c(c2c1=O)CCCC3,n,71,n,59,90,n,n,70,90,60,n
CC(=O)Nc1nc2ccc(-c3nc4ccccc4o3)cc2s1,n,n,n,64,n,n,n,n,n,n,n
